# Target: T1, Phosphatidylserine lipase ABHD16A (Homo sapiens, UniProt O95870)
# T1 sequence (O95870 whole entry): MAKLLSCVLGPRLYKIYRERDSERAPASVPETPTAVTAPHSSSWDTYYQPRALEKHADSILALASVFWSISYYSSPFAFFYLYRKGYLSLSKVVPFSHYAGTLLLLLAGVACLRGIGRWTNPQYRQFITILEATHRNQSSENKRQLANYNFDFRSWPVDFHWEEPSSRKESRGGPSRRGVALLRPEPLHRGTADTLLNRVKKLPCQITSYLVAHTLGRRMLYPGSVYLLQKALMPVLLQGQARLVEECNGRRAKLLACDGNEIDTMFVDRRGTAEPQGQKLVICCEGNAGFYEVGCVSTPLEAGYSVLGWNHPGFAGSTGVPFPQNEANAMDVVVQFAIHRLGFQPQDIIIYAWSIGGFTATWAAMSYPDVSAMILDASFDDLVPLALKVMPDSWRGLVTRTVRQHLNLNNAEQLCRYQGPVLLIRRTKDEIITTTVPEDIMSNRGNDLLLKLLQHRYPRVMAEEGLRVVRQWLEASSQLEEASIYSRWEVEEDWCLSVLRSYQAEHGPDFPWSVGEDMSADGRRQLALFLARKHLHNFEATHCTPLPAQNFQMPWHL
# Assay: Inhibition of ABHD16A (unknown origin)
# Procedure, shortened: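 Lysates of HEK293 cells transiently overexpressing human ABHD16A were pretreated for 30 min with DMSO (control) or inhibitor. 1-LG substrate (25 µM final) was then added, and liberated glycerol was measured. Screening was at 10 µM as % control activity (n=2-3). Dose-response used 0.1-100 µM, duplicate wells from two independent experiments, giving IC50.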
smiles,measurement,value
COc1nn(-c2ccc(F)cc2)c(=O)o1,IC50,0.032 µM
